Test results: ChEMBL document CHEMBL1122885, “Imidazo[1,5-a]pyridines: a new class of thromboxane A2 synthetase inhibitors” (J Med Chem, 1985)

Tests used:
[1] = target: T1, Thromboxane-A synthase (Homo sapiens, UniProt P24557); experiment: In vitro inhibition of thromboxane A2 synthetase from human platelets.
T1 sequence (P24557 whole entry): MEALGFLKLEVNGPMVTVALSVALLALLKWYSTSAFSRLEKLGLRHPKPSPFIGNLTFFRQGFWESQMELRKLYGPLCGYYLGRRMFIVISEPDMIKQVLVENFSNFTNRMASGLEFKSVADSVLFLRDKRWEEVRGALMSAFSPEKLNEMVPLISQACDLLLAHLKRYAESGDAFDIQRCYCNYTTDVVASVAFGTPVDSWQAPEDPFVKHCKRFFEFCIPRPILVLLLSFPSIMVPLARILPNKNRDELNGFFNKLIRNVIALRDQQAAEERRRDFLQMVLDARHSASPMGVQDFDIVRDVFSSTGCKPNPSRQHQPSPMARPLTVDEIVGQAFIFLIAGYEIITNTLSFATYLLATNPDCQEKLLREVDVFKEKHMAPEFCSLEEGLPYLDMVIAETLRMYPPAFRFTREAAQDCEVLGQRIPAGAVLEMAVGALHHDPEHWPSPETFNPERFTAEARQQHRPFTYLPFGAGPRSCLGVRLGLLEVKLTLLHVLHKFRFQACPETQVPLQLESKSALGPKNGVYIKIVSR
Procedure, shortened: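 Human platelet microsomal Tx synthetase, mixed with solubilized partially purified sheep seminal vesicle PGH2 synthetase to make endoperoxide in situ from [1-14C]arachidonic acid (2 nmol). Buffer 0.1 M Tris-HCl pH 7.5 with tryptophan 5 mM and hemoglobin 0.2 μM; 30 min, 37 °C. PGE2 reduced; TLC, scintillation counting. IC50 read graphically as 50% fall in TxB2/PGF2(α+β) count ratio; mean of ≥2 experiments.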

[2] = Partition coefficient (logP); assay type: physicochemical; conditions: octanol/water
[3] = target: T1, Thromboxane-A synthase; experiment: In vitro inhibitory activity against thromboxane A2 synthetase with lysed human platelets as the enzyme source.
Procedure, shortened: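 Crude microsomal Tx synthetase from human platelets plus partially purified sheep seminal vesicle PGH2 synthetase forming endoperoxide in situ from [1-14C]arachidonic acid (4 μM); 0.1 M Tris-HCl pH 7.5, 5 mM tryptophan, 0.2 μM hemoglobin; 30 min, 37 °C. PGE2 reduced to PGF2(α+β); products separated by TLC and counted by scintillation. IC50 read graphically at 50% of control TxB2/PGF2(α+β) count ratio; mean of ≥2 experiments.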

[4] = target: Prostacyclin synthase (Bos taurus); experiment: In vitro inhibitory activity against prostacyclin synthetase
[5] = target: Cyclooxygenase (Ovis aries); experiment: In vitro inhibitory activity against Prostaglandin G/H synthase

O=C(O)/C=C/CCCc1cccc2cncn12
IC50 [1]: 4.8 nM

O=C(O)/C=C/CCCCCc1cccc2cncn12
IC50 [1]: 40 nM

O=C(O)CCCCc1ccc2cncn2c1
IC50 [1]: 3300 nM

Cc1ncc2cccc(CCCCCC(=O)O)n12
IC50 [1]: 25000 nM

NC(=O)CCCCCc1cccc2cncn12
IC50 [1]: 77 nM

C/C(=C\CCCCCc1cccc2cncn12)C(=O)O
IC50 [1]: 19 nM

CNC(=O)CCCCCc1cccc2cncn12
IC50 [1]: 270 nM

O=C(O)CCCCc1cccc2cncn12
logP [2]: 0.7 | IC50 [1]: 41 nM

CCCCCCCc1cccc2cncn12
IC50 [1]: 3300 nM

O=C(O)CCCCc1ccn2cncc2c1
IC50 [1]: 4700 nM

O=C(CCCCCc1cccc2cncn12)NO
IC50 [1]: 20 nM

O=C(O)CCCCCCc1cccc2cncn12
logP [2]: 1.54 | IC50 [1]: 5.2 nM

CCOC(=O)CCCCCc1cccc2cncn12
IC50 [1]: 330 nM

O=C(O)/C=C/C=C/c1cccc2cncn12
IC50 [1]: 28 nM

O=C(O)CCCCc1cccn2cncc12
IC50 [1]: 390 nM

O=C(O)CCCCCCCc1cccc2cncn12
logP [2]: 2.01 | IC50 [1]: 21 nM

OCCCCCCc1cccc2cncn12
IC50 [1]: 280 nM

CN(C)C(=O)CCCCCc1cccc2cncn12
IC50 [1]: 550 nM

c1cc(CCCCc2nnn[nH]2)n2cncc2c1
IC50 [1]: 11 nM

c1cc(CCCCCc2nnn[nH]2)n2cncc2c1
IC50 [1]: 19 nM

N#CCCCCCc1cccc2cncn12
IC50 [1]: 630 nM

O=C(O)CCCCCc1cccc2cncn12 [PIRMAGREL]
logP [2]: 1.1 | IC50 [3]: 3.2 nM | IC50 [4]: 100000 nM | IC50 [5]: 10000 nM
